Data reported in ChEMBL document CHEMBL1153313, “Fluorinated 9H-xanthene-9-carboxylic acid oxazol-2-yl-amides as potent, orally available mGlu1 receptor enhancers” (Bioorg Med Chem Lett, 2009).

Experiments:
[1] = molecular target: Metabotropic glutamate receptor 1 (Rattus norvegicus) (UniProt P23385); assay: Agonist activity at rat mGlu1 receptor expressed in HEK293 cells assessed as increase in intracellular calcium by FLIPR assay relative to control; format: functional, cell-based; set-up: concentration or dose not given beside the values
Sequence of Metabotropic glutamate receptor 1 (Rattus norvegicus) (P23385 19-1199 limits assumed): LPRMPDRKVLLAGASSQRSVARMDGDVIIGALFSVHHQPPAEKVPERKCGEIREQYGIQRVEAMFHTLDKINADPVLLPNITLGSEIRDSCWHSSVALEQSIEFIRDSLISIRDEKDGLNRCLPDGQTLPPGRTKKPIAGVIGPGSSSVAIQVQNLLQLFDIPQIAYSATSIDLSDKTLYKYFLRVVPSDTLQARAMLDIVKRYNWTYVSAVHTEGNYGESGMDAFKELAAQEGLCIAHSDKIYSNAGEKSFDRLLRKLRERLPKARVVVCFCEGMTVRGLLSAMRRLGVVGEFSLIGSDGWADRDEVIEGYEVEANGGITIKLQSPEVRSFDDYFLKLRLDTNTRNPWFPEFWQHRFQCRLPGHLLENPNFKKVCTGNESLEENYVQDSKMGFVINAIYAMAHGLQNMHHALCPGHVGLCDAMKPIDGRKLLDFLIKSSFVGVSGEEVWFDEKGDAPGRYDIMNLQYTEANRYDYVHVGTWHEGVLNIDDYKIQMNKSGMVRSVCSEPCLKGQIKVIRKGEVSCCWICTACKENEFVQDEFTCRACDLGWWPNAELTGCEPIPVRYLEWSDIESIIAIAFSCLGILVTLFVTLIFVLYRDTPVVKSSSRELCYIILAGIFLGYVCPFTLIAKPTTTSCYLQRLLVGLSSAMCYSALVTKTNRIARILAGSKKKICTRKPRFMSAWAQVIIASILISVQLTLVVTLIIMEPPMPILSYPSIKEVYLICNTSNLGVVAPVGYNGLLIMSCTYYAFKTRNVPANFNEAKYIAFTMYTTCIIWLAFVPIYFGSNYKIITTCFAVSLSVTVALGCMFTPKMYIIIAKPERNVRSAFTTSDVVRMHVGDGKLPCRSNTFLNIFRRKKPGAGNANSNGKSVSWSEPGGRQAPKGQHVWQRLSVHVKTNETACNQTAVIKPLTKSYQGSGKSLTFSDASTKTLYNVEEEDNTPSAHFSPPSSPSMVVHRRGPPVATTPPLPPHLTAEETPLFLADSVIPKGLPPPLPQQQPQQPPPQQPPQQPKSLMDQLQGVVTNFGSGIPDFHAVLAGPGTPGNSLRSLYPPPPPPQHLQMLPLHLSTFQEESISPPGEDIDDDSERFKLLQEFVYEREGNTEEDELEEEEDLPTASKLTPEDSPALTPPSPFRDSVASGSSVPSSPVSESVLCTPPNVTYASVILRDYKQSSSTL
Procedure, shortened: (§1)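 Rat mGlu1a transiently transfected into HEK-293 cells, which were loaded with Fluo-3 AM for 1 h and then washed 4 times in assay buffer (DMEM with Hank's salts, 20 mM HEPES). [Ca2+]i was read on a fluorometric imaging plate reader and converted to fluorescence ratios. EC50 is the mean of separate values from at least three individual experiments.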

[2] = molecular target: T1, Metabotropic glutamate receptor 1 (Rattus norvegicus, UniProt P23385); assay: Agonist activity at rat mGlu1 receptor expressed in HEK293 cells assessed as increase in intracellular calcium by FLIPR assay; format: functional, cell-based; procedure, shortened: as §1
T1 sequence (P23385 whole entry): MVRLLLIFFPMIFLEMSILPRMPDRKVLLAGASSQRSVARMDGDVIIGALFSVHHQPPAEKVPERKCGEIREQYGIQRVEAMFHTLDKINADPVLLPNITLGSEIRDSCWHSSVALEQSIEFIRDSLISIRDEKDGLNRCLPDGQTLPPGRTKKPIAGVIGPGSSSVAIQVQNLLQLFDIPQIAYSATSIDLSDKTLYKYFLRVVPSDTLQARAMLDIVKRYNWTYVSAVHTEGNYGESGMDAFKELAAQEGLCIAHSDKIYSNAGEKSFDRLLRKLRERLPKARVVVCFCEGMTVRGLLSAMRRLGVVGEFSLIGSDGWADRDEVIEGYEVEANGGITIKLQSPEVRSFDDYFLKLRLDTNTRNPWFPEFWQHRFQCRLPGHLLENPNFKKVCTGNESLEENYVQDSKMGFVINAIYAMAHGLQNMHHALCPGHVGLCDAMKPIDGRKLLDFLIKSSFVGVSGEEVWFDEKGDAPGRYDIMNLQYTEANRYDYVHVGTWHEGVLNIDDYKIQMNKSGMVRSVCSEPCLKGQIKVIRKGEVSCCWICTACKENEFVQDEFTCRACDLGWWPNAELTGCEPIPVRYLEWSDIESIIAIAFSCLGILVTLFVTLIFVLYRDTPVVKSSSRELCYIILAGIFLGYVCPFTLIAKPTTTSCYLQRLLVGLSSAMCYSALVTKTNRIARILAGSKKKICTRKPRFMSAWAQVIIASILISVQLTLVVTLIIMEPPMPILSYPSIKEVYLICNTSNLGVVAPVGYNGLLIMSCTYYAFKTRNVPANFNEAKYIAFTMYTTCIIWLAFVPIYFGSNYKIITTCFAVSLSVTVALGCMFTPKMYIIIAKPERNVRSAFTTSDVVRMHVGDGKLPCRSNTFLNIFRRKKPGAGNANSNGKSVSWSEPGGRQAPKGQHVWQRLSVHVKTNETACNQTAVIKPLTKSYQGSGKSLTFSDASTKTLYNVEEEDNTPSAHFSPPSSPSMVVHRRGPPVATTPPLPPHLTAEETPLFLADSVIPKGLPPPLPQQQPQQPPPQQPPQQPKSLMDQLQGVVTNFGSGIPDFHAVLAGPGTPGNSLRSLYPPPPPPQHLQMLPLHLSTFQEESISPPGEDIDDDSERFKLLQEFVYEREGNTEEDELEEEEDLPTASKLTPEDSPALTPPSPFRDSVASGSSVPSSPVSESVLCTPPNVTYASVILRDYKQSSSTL

[3] = Metabolic stability in rat microsomes assessed as intrinsic clearance per mg protein; format: ADME, Microsome
[4] = molecular target: Metabotropic glutamate receptor 1 (Rattus norvegicus) (UniProt P23385); assay: Agonist activity at rat mGlu1 receptor expressed in CHO cells assessed as […] of glutamate-activated K+ currents by electrophysiology relative to glutamate; format: functional, cell-based; set-up: concentration or dose not given beside the values
[5] = molecular target: T1, Metabotropic glutamate receptor 1; assay: Agonist activity at rat mGlu1 receptor expressed in CHO cells assessed as potentiation of glutamate-activated K+ currents by electrophysiology
[6] = Half life in rat at 10 mg/kg, iv and po; format: ADME, organism-based; set-up: dose 10 mg/kg, route oral; conditions: in vivo
Procedure, shortened: (§2)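 Wistar rats, two per group, fitted with implanted jugular vein catheters. These catheters were used for the iv bolus and for blood sampling. Blood was drawn at 0.3, 0.5, 1, 2, 4, 8 and 24 h after iv or po administration for the plasma pharmacokinetic parameters.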

[7] = Cmax in rat plasma at 10 mg/kg, po; format: ADME, organism-based; set-up: dose 10 mg/kg, route oral; procedure, shortened: as §2
Rattus norvegicus = assay: Volume of distribution in rat at 10 mg/kg, iv and po; format: ADME, organism-based; set-up: dose 10 mg/kg, route oral; conditions: in vivo; procedure, shortened: as §2
[8] = Half life in rat at 5 mg/kg, iv and 10 mg/kg, po; format: ADME, organism-based; conditions: in vivo; procedure, shortened: as §2
[9] = Clearance in rat at 5 mg/kg, iv and 10 mg/kg, po; format: ADME, organism-based; conditions: in vivo; procedure, shortened: as §2
[10] = Volume of distribution in rat at 5 mg/kg, iv and 10 mg/kg, po; format: ADME, organism-based; conditions: in vivo, read-out: Vdss; procedure, shortened: as §2
[11] = Volume of distribution in rat at 3 mg/kg, iv and 6 mg/kg, po; format: ADME, organism-based; conditions: in vivo, read-out: Vdss; procedure, shortened: as §2
[12] = Clearance in rat at 3 mg/kg, iv and 6 mg/kg, po; format: ADME, organism-based; conditions: in vivo; procedure, shortened: as §2
[13] = Cmax in rat plasma at 6 mg/kg, po; format: ADME, organism-based; set-up: dose 6 mg/kg, route oral; procedure, shortened: as §2
[14] = Half life in rat at 3 mg/kg, iv and 6 mg/kg, po; format: ADME, organism-based; conditions: in vivo; procedure, shortened: as §2
[15] = Volume of distribution in rat at 1 mg/kg, iv and 10 mg/kg, po; format: ADME, organism-based; conditions: in vivo, read-out: Vdss; procedure, shortened: as §2
[16] = Clearance in rat at 1 mg/kg, iv and 10 mg/kg, po; format: ADME, organism-based; conditions: in vivo; procedure, shortened: as §2
[17] = Ratio of drug level in brain to plasma in rat at 1 mg/kg, iv and 6 mg/kg, po; format: ADME, organism-based; conditions: in the assay text read “10 mg/kg” for “6 mg/kg”, read-out: BPR
Procedure, shortened: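 Brain/plasma ratio came from iv infusion in Wistar rats, two per group, at 1 mg/kg/h via catheter. Blood was sampled sublingually at 1, 3 and 5 h after administration. Brain tissue was taken by decapitation under isoflurane anaesthesia.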

[18] = Half life in rat at 1 mg/kg, iv and 10 mg/kg, po; format: ADME, organism-based; conditions: in vivo; procedure, shortened: as §2

| Activity [1] | EC50 ([2]; read-out: EC50) | clearance [3] | Activity [4] | EC50 [5] | SMILES | other results |
| --- | --- | --- | --- | --- | --- | --- |
| 36% | 25 nM | 12 µL/min/mg | 568% | 162 nM | O=C(Nc1ncc(C(F)(F)F)o1)C1c2cccc(F)c2Oc2c(F)cccc21 |  |
| 100% | 52 nM | 42 µL/min/mg |  | 220 nM | Cc1nc(NC(=O)C2c3ccccc3Oc3ccccc32)no1 | half-life [6]: 0.32 h; Cmax [7]: 1330 ng/mL; Vdss (Rattus norvegicus): 1.7 L/kg |
| 63% | 40 nM | 61 µL/min/mg |  |  | O=C(Nc1nc(C(F)(F)F)co1)C1c2ccccc2Oc2ccc(F)cc21 (racemic) |  |
| 50% | 40 nM | 34 µL/min/mg | 570% | 260 nM | O=C(Nc1nc(C(F)(F)F)co1)C1c2ccccc2Oc2cc(F)ccc21 (racemic) |  |
|  |  |  |  |  | O=C(Nc1ncc(C(F)(F)F)o1)C1c2ccc(F)cc2Oc2cc(F)ccc21 | EC50 ([2]; hek293): Not Active |
| 84% | 19 nM | 33 µL/min/mg | 1190% | 102 nM | O=C(Nc1nc(C(F)(F)F)co1)C1c2ccccc2Oc2c(F)cccc21 (racemic) | Cmax [7]: 1440 ng/mL; half-life [8]: 3.7 h; clearance [9]: 3.3 mL/min/kg; Vd [10]: 0.99 L/kg |
| 48% |  | 9 µL/min/mg | 300% | 90 nM | O=C(Nc1nc(C(F)(F)F)co1)C1c2cc(F)ccc2Oc2ccc(F)cc21 | Vd [11]: 0.9 L/kg; clearance [12]: 7.4 mL/min/kg; Cmax [13]: 1810 ng/mL; half-life [14]: 2.46 h |
|  |  | 28 µL/min/mg |  |  | O=C(Nc1ncc(C(F)(F)F)o1)C1c2ccccc2Oc2cc(F)ccc21 (racemic) | EC50 ([2]; hek293): Not Active |
| 86% |  | 108 µL/min/mg | 1130% | 202 nM | O=C(Nc1nc(C(F)(F)F)co1)C1c2ccccc2Oc2ccccc21 | half-life [6]: 0.91 h; Cmax [7]: 1330 ng/mL; Vdss (Rattus norvegicus): 0.67 L/kg |
| 104% |  | 50 µL/min/mg | 3060% | 394 nM | O=C(Nc1ncc(C(F)(F)F)o1)C1c2ccccc2Oc2ccccc21 |  |
| 57% | 20 nM | 40 µL/min/mg | 1220% | 67 nM | O=C(Nc1ncc(C(F)(F)F)o1)C1c2ccccc2Oc2ccc(F)cc21 (racemic) |  |
| 51% | 47 nM | 18 µL/min/mg | 707% | 161 nM | O=C(Nc1nc(C(F)(F)F)co1)C1c2cccc(F)c2Oc2c(F)cccc21 | Vd [15]: 0.43 L/kg; clearance [16]: 3.79 mL/min/kg; Cmax [7]: 2070 ng/mL; Kp [17]: 0.2; half-life [18]: 3.9 h |
|  |  | 38 µL/min/mg |  |  | O=C(Nc1nc(C(F)(F)F)co1)C1c2ccc(F)cc2Oc2cc(F)ccc21 | EC50 ([2]; hek293): Not Active |
| 50% |  | 32 µL/min/mg | 910% | 131 nM | O=C(Nc1ncc(C(F)(F)F)o1)C1c2ccccc2Oc2c(F)cccc21 (racemic) |  |
